# Kir21 block – Kir2.1 (mouse) channel inhibition | P35561 | HEK293-Kir2.1, FluxOR thallium flux fluorescence; hits give low values | B-score at 10 µM | 310,000 compounds, 0.85% hits;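 active = fluorescence ratio B-score at or below minus 3 SD of library scores, with starting-brightness B-score within 2 SD, cut at about -4.2 in these data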;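 also: channel flux triggered by added potassium and thallium sulfate stimulus; B-score of peak minus minimum fluorescence over baseline after thallium stimulus; more negative B-score means stronger Kir2.1 block with less thallium influx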
# Target sequence (P35561 whole entry, looked up): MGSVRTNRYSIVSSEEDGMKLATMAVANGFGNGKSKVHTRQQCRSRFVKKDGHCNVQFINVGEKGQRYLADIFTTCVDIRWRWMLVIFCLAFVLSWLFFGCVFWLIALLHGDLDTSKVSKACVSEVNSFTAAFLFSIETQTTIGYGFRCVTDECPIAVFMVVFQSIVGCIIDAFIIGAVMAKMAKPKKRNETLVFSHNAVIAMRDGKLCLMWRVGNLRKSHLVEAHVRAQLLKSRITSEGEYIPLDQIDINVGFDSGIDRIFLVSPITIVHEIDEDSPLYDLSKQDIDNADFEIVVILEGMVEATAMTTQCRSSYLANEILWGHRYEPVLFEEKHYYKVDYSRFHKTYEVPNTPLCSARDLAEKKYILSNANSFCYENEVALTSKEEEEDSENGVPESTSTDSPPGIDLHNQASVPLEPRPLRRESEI
# KCNK3 inh – human KCNK3 channel inhibition, primary screen | O14649 | B-score at 10 µM | CHO-KCNK3 thallium flux, FluxOR fluorescence; hits give low values | 340,000 compounds, 0.84% hits;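 active = B-score under library mean minus 4 SD, starting fluorescence ratio at most library mean plus 5 SD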;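 also: more negative B-score means stronger inhibition of thallium flux through KCNK3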
# KCNQ1 pot – human KCNQ1 channel potentiation or activation; P51787; CHO-K1 KCNQ1, thallium flux FluxOR fluorescence; hits give high values; B-score at 10 µM; 310,000 compounds, 0.35% hits;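 active = fluorescence ratio B-score, a plate-corrected score, at least three library SD, with initial intensity B-score within 5 SD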
#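 System: CHO-K1 cells stably expressing KCNQ1 / Medium: assay buffer for compound exposure, DMSO matched across wells / Reagent: thallium- and potassium-containing depolarizing buffer / Compound: one concentration, matched DMSO / Incubation: 20 min compound pretreatment at room temperature / Measured by: kinetic FluxOR fluorescence, 10 s baseline plus 110 s post-stimulus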
# KCNQ1 inh – human KCNQ1 channel inhibition; CHO-K1 KCNQ1, FluxOR thallium flux fluorescence; hits give high values; B-score at 10 µM; 310,000 compounds, 1.3% hits;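 active = compounds whose thallium flux B-score, printed positive for inhibition, exceeds three library SD while starting fluorescence stays within three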;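 also: channel opened by potassium depolarization with thallium stimulus after 20 min compound exposure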
# hERG rescue – hERG (human) protection from proarrhythmic block. Q12809. CHO-hERG, FluxOR thallium flux, dofetilide IC70 present. activation (rescue from dofetilide block), less the hit threshold, % at 10 µM. 310,000 compounds, 0.51% hits;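 active = activation above the mean of controls blocked by dofetilide plus 5 SD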;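 also: thallium influx through hERG after potassium depolarization seen as dye fluorescence rise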
# KCNK9 inh – human KCNK9 channel inhibition | Q9NPC2 | HEK293 KCNK9, FluxOR thallium flux fluorescence; hits give low values | B-score at 10 µM | 310,000 compounds, 1.2% hits | AID 488922;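 active = ratio B-score over 3 SD below the library mean, with starting fluorescence within 5 SD of its mean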;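 also: negative B-score means less thallium flux so channel inhibition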
# KCNK9 inh conf – confirmation of human KCNK9 potassium channel inhibitors; 4,900 compounds, 43% hits; HEK293 KCNK9 cells, FluxOR thallium flux fluorescence; shares compounds with KCNK9 inh; AID 492992; inhibition, % at 10 µM;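 active = thallium signal inhibited by more than 5 SD of the compound-free buffer control wells, on both duplicate plates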;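 also: 0% = assay buffer control wells without compound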
# Kir21 sel – mouse Kir2.1 off-target activity of KCNK9 modulators. shares compounds with KCNK9 inh. Kir2.1 cells, FluxOR thallium flux fluorescence. inhibition, % at 10 µM. 4,900 compounds, 4% hits. AID 492993;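 active = thallium signal drop more than 5 SD beyond the mean of the no-compound control wells, seen in both duplicate plates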;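 also: signal is fluorescence rise after thallium addition divided by baseline fluorescence; plate controls were assay buffer only for no effect and full block by chlorpromazine control for full effect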
# KCNK9 uninduced – second check of KCNK9 modulator effects in non-induced HEK293 cells | shares compounds with KCNK9 inh | FluxOR thallium flux | inhibition, % at 10 µM | 4,900 compounds, 40% hits | AID 492997;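 active = thallium signal drop beyond 5 SD of the untreated control mean, on both duplicate plates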;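 also: plate controls were buffer only IC0 wells for no effect and SID17386958 at its maximal inhibitory level for full effect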
# The depositor's hits bear a star; i = inactive; / = no result shown. This is a sample that favours compounds with a hit; in the whole collection about 3.7% have one here.
SMILES,Kir21 block,KCNK3 inh,KCNQ1 pot,KCNQ1 inh,hERG rescue,KCNK9 inh,KCNK9 inh conf,Kir21 sel,KCNK9 uninduced
O=C(N=C1SC2CS(=O)(=O)CC2N1c1cccc(Cl)c1Cl)C1CC1 (stereo unspecified),-0.11,i,i,i,-8.4,i,/,/,/
COc1ccc(NS(=O)(=O)c2cccc(C(=O)N3CCN(C(=O)c4ccco4)CC3)c2)cc1,/,i,/,/,/,/,/,/,/
Fc1ccccc1Cc1noc(CN2CCN(Cc3ccc4c(c3)OCO4)CC2)n1,0.44,i,i,i,-13.9,i,/,/,/
O=C(O)C1CCC(NSc2ccccc2[N+](=O)[O-])CC1 (stereo unspecified),2.33,i,i,i,-9.3,i,/,/,/
COc1ccccc1OCc1cc(C(=O)NCc2ccc(N3CCCC3=O)cc2)no1,0.31,i,i,i,-6.9,i,/,/,/
Cc1c(C)c(C)c(C(=O)c2ccc(NC(=O)c3ccccc3C(=O)O)cc2)c(C)c1C,1.34,i,i,i,-11.7,i,i,i,i
CCOC(=O)C1CCCN(CC(O)COCc2ccccc2OC)C1 (stereo unspecified),-2.02,i,i,i,-4.5,i,i,i,i
CCC(C)(C)n1nnnc1C(c1cc2ccc(C)cc2[nH]c1=O)N(Cc1cccnc1)Cc1ccco1 (stereo unspecified),0.16,i,i,i,-1.2,i,/,/,/
Cc1ccc(NC(=O)c2oc3ccccc3c2NC(=O)C2CCCO2)cc1C (stereo unspecified),0.77,i,i,i,-20.3,i,i,i,i
CCOC(=O)C1(CC2CC2)CCN(Cc2cn(C)c3ccccc23)CC1,-2.61,i,i,i,-6.3,i,i,i,i
COc1ccc(OC)c(NC(=O)c2ccc(-c3cccs3)cc2)c1,0.48,i,i,i,-5.1,-13.2*,66.0%*,i,35.0%*
Cc1ccc(N(C)S(=O)(=O)c2ccc3c(c2)NC(=O)C(C)S3)cc1 (stereo unspecified),-2.92,i,i,i,-7.9,i,/,/,/
CCOC(=O)C1=C(C)N=C2SC(C)C(=O)N2C1c1ccc(OC(C)=O)c(OCC)c1 (stereo unspecified),-1.46,/,i,i,-8.8,i,/,/,/
COc1ccccc1CN1C[C@@H]2C[C@@H](c3ccccc3C)N3CCC[C@@]23C1=O,0.73,i,i,i,-7.5,i,i,i,i
COc1cccc2c3cccc(OC)c3c3[nH]cnc3c12,/,i,/,/,/,/,/,/,/
O=C(Nc1ccc(Br)cc1)c1cccc(S(=O)(=O)Nc2ccccn2)c1,1.13,i,i,i,-7.5,i,/,/,/
COc1ccccc1Oc1ccc(N/C=C/C(=O)c2ccc(C)o2)cc1,-0.86,i,i,i,-3.7,i,i,i,i
CC(C)(C)C(=O)NC1CC2CCCC(C1)N2C(=O)Nc1cccc(Cl)c1 (stereo unspecified),0.75,i,i,i,-1.4,i,/,/,/
NC(=S)N=Nc1c(O)[nH]c2c(Br)cc(Br)cc12,-2.73,i,i,i,-2.4,i,/,/,/
O=S(=O)(Nc1ccncc1Cl)c1ccc2ccccc2c1,-0.53,i,i,i,-12.4,i,/,/,/
COCCN1Cc2cccc(C(=O)NCc3cccs3)c2C1=O,-0.42,i,i,i,-5.1,i,/,/,/
O=C(O)CN1C(=O)/C(=C\c2cc([N+](=O)[O-])ccc2OCc2ccccc2Cl)SC1=S,-0.74,i,i,i,-5.2,i,i,i,i
NS(=O)(=O)c1cccc(NC(=O)CCS(=O)(=O)c2ccc(Cl)cc2)c1,-0.06,i,i,i,-12.2,i,/,/,/
CCOc1cc(/C=C/C(=O)N(CC)CC(=O)NCc2cccs2)cc(Cl)c1OC,-1.6,i,i,i,-16.2,i,/,/,/
O=C(NC(=S)Nc1ccc(Br)c(Cl)c1)C1CC1,0.51,i,i,i,-8.7,i,/,/,/
SMILES,Kir21 block,KCNK3 inh,KCNQ1 pot,KCNQ1 inh,hERG rescue,KCNK9 inh,KCNK9 inh conf,Kir21 sel,KCNK9 uninduced
Cc1ccc(CNC(=O)CNC(=O)c2ccc(C(C)(C)C)cc2)n1C,/,i,/,/,/,/,/,/,/
Cc1cc(C)cc(NC(=S)N2CCN(c3ncc(C(F)(F)F)cc3Cl)CC2)c1,-0.31,i,i,i,-7.9,i,/,/,/
Cc1cc(C)nc(NCCCc2ccccc2)n1,-0.4,i,i,i,-3.0,i,/,/,/
C/C=C/c1ccc(OCCCCOc2c(OC)cccc2OC)c(OC)c1,0.68,i,i,i,-1.9,i,/,/,/
Cn1cc(CN2CCCC(CNC(=O)c3ccc4c(c3)OCO4)C2)c2ccccc21 (stereo unspecified),-0.04,i,i,i,-7.0,i,/,/,/
COC(=O)c1cc(NC(=O)c2cccc([N+](=O)[O-])c2C)ccc1Cl,-0.33,i,i,i,-6.2,i,/,/,/
Brc1cccc(OCCN2CCc3ccccc3C2)c1,0.76,i,i,i,-8.8,i,i,i,i
CCOc1ccc(Nc2nc(Cc3nnc(SCC(=O)c4ccc(C)c(C)c4)o3)cs2)cc1,-0.01,i,i,i,-6.1,i,i,i,i
O=C(CCl)N(c1ccc(Cl)cc1)c1c[nH]c2ccccc12,-4,i,i,i,-17.1,i,i,i,i
NC(N)=N/N=C/c1cc([N+](=O)[O-])ccc1O,1.4,i,i,i,-5.5,i,/,/,/
CN1CCN(c2nc3c(c(=O)n(C)c(=O)n3C)n2Cc2ccccc2F)CC1,3.56,i,i,i,-2.1,i,/,/,/
CCOC(=O)C1CCN(Cc2cc(C(C)(C)C)c(O)c(C(C)(C)C)c2)CC1,-1.09,i,i,i,-11.1,i,i,i,i
Cc1cc(C)cc(SCc2noc(C(=O)NCCC(C)C)c2C(=O)NCCC(C)C)c1,0.06,i,i,i,-7.4,i,i,i,i
Cc1c(C(=O)Nc2nc3ccccc3[nH]2)cccc1[N+](=O)[O-],1.83,i,i,i,-4.9,-8.39*,47.0%*,i,25.5%*

# From PubChem BioAssay
